From paper PMC8458252 (Circulation. Heart failure, 2021)
Each block holds one compound with its values, some of them ahead of it.

How the values were obtained:
rats = settings: cited from earlier work
PDE1 = settings: cited from earlier work
HFrEF patients [1] = assay: Supine and orthostatic blood pressure and heart rate in HFrEF patients; type: in vivo, human
Method in brief: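 Fasted HFrEF patients were randomised 3:1 to one oral liquid dose (10, 30 or 90 mg) or placebo. Supine BP and HR were taken by automated cuff every 10 min from 30 min pre-dose to 120 min post-dose, then every 30 min to 5 h. Orthostatic readings were taken at 60 ± 5 and 240 ± 15 min and on Day 5, after 1, 3 and 5 min standing. Time course versus placebo by ANCOVA; orthostatic change by ANOVA.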

[2] = tested on: plasma cGMP and cAMP levels; assay: Plasma cAMP and cGMP by LC/MS/MS in HFrEF patients; type: in vivo, human; settings: baseline versus 2 hours after dosing
Method in brief: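 HFrEF patients received one oral dose of test compound (10, 30 or 90 mg) or placebo. Plasma was sampled at baseline and 2 h post-dose and stored frozen. cAMP and cGMP were measured by a validated LC/MS/MS method with quantitation limits of 20 to 5000 […].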

PDE1A = settings: read-out: IC50 for PDE1A; cited from earlier work
HFrEF patients [3] = assay: 12-lead ECG QTc and Holter arrhythmia monitoring in HFrEF patients; type: in vivo, human
Method in brief: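 HFrEF patients fasted ≥8 h took one oral liquid dose of test compound (10, 30 or 90 mg) or placebo, randomised 3:1. 12-lead ECG at baseline, 120 ± 15 min post-dose and Day 5 ± 1. Continuous bedside telemetry plus Holter recording. Holter gave hourly supraventricular and ventricular runs and ectopic-beat burden versus pre-dose.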

PDE5 = settings: cited from earlier work
PDE1C = settings: read-out: IC50 for PDE1C; cited from earlier work
HFrEF patients [4] = assay: Echo-Doppler hemodynamics, baseline versus 2 hours post-dose, in HFrEF patients; type: in vivo, human
Method in brief: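 Single oral dose (10, 30 or 90 mg, or placebo; randomised 3:1; n=9/dose) in fasted HFrEF patients. Transthoracic 2D Doppler echo at baseline and 120 ± 15 min, read blinded in a core lab. Cuff BP/HR taken at imaging. Outputs: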

PDE3 = settings: cited from earlier work
[5] = Plasma pharmacokinetics after single oral dose in HFrEF patients; type: in vivo, human
Method in brief: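 After a single oral liquid dose (10, 30 or 90 mg) in fasted HFrEF patients, plasma was drawn pre-dose and at 5, 15, 30, 45, 90 and 120 min on Day 1, and again on Day 5. Parameters: AUC 0–2 h, Cmax, Tmax, lag time. Half-life was estimated from Day 5 levels relative to peak. Data analysed by two-way repeated-measures ANOVA.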

HFrEF patients [6] = assay: Tolerability / adverse events in HFrEF patients; type: in vivo, human
Method in brief: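 In a blinded, placebo-controlled study, stable HFrEF patients on guideline therapy were randomised 3:1 in sequential cohorts. Each received one oral liquid dose (10, 30 or 90 mg) or placebo after an ≥8 h fast. Monitoring ran 5 h post-dose, with a follow-up visit on Day 5 ± 1 (exam, ECG, blood and urine labs). Adverse events were recorded at each visit per protocol.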

SMILES: CCC(CC)Nc1ncnc2c(OC)c(OC)ccc12 [LuAF41228]
- lowering of blood pressure (rats): ≥ 15 mmHg

SMILES: CCOC(=O)C1=C[C@]2(CC)CCCN3CCc4c(n1c1ccccc41)[C@@H]32 [vinpocetine, reference compound]
- PDE1 inhibitor potency relative to ITI-214 (less potent) (PDE1): < 10^6

- drug level as % of peak concentration ([5]; after five days, at each dose): 2-3%
- time at which peak concentration was achieved ([5]; after oral dosing): ≤ 45 min
- half-life ([5]; human, plasma, oral): ~1320 min
- Tmax ([5]; human, plasma, po, 90 mg): 45 to 66 min
SMILES: CN1C(=O)c2c(nn(Cc3ccc(-c4cccc(F)n4)cc3)c2Nc2ccccc2)N2C1=N[C@@H]1CCC[C@@H]12 [ITI-214]
- diastolic BP change (HFrEF patients [1]; over 2 hours post-dose, each dose): declined
- increase in heart rate (HFrEF patients [1]; single oral dose 10-90 mg): 5-9 bpm
- orthostatic SBP changes versus placebo (HFrEF patients [1]; upon standing): No SBP changes were significantly different
- plasma cAMP level [2]: did not significantly change
- plasma cGMP level [2]: did not significantly change
- potency relative to either Lu-compound (more potent) (PDE1; versus LuAF41228 and LuAF58027): > 1000 x
- IC50 (PDE1A): 0.035 nM
- change in QTc (HFrEF patients [3]; 10 mg, 120 minutes post-dose versus baseline): 1 ± 9 ms
- change in QTc (HFrEF patients [3]; 10 mg, Day 5 versus baseline): -13 ± 17 ms
- change in QTc (HFrEF patients [3]; 30 mg, 120 minutes post-dose versus baseline): -4 ± 18 ms
- change in QTc (HFrEF patients [3]; 30 mg, Day 5 versus baseline): -19 ± 22 ms
- change in QTc (HFrEF patients [3]; 90 mg, 120 minutes post-dose versus baseline): -4 ± 24 ms
- change in QTc (HFrEF patients [3]; 90 mg, Day 5 versus baseline): -16 ± 19 ms
- arrhythmia outcomes (Holter) (HFrEF patients [3]; compared to pre-dosing): no clinical change
- selectivity for PDE1 over PDE5 (PDE5): 19,000 fold
- IC50 (PDE1C): 0.035 nM
- median change in PWRi (mean LV power index) (HFrEF patients [4]; 10 mg, baseline to 120 minutes): 0.018 (IQR 0.122) Watts/mL^2·10^4
- median rise in cardiac output (HFrEF patients [4]; 10 mg, baseline to 120 minutes): 0.717 L/min
- E/E’ (HFrEF patients [4]; 30 mg): small rise
- change in systemic vascular resistance (HFrEF patients [4]; 30 mg, baseline to 120 minutes): −564 dynes·s/cm^−5
- median change in PWRi (mean LV power index) (HFrEF patients [4]; 30 mg, baseline to 120 minutes): 0.143 (IQR 0.154) Watts/mL^2·10^4
- median rise in cardiac output (HFrEF patients [4]; 30 mg, baseline to 120 minutes): 0.830 L/min
- change in systemic vascular resistance (HFrEF patients [4]; 90 mg, baseline to 120 minutes): −370 dynes·s/cm^−5
- median change in PWRi (mean LV power index) (HFrEF patients [4]; 90 mg, baseline to 120 minutes): 0.083 (IQR 0.126) Watts/mL^2·10^4
- median rise in cardiac output (HFrEF patients [4]; 90 mg, baseline to 120 minutes): 0.666 L/min
- percent increase in cardiac output (HFrEF patients [4]; 90 mg, pre versus post dose): 18%
- percent increase in mPWRi (HFrEF patients [4]; 90 mg, pre versus post dose): 33%
- total LV afterload (Ea) (HFrEF patients [4]; all doses): significantly reduced
- end-diastolic volume (HFrEF patients [4]; baseline to 120 minutes): little effect
- isovolumic relaxation time (HFrEF patients [4]; baseline to 120 minutes): little effect
- selectivity for PDE1 over PDE3 (PDE3): 94,000 fold
- feeling hot, share of subjects (HFrEF patients [6]; 27 subjects treated): 7%
- headache, share of subjects (HFrEF patients [6]; 27 subjects treated): 7%
- hypotension, share of subjects (HFrEF patients [6]; 27 subjects treated): 11%
- orthostatic hypotension, share of subjects (HFrEF patients [6]; 27 subjects treated): 11%
- parosmia, share of subjects (HFrEF patients [6]; 27 subjects treated): 15%
- taste disorder, share of subjects (HFrEF patients [6]; 27 subjects treated): 7%
- subjects with mild adverse events (HFrEF patients [6]; all ITI-214 doses): 11 of the 27 subjects
- serious adverse events (HFrEF patients [6]; any time in the study): no serious adverse events
- tolerability (HFrEF patients [6]; single dose): well-tolerated
